Data taken from ChEMBL document CHEMBL2406985, “Evaluation of (4-aminobutyloxy)quinolines as a novel class of antifungal agents” (2013).
In brackets after ≈: the same amount, converted by molar mass.

Experiments:
Assay type in all cases: functional
[1] = Antifungal activity against Rhodotorula bogoriensis MUCL 11796 at 0.1 mg/uL per disc after 24 hrs by disc diffusion test
[2] = system: Aspergillus flavus; assay: Antifungal activity against Aspergillus flavus ATCC 44310 at 0.1 mg/uL per disc after 48 hrs by disc diffusion test
[3] = system: Fusarium solani; assay: Antifungal activity against Fusarium solani CBS 230.34 at 0.1 mg/uL per disc after 48 hrs by disc diffusion test
[4] = system: Candida albicans; assay: Antifungal activity against Candida albicans IHEM 374 at 0.1 mg/uL per disc after 24 hrs by disc diffusion test
[5] = Antifungal activity against Rhodotorula bogoriensis MUCL 11796 after 24 hrs by microdilution method
Method in brief: (§1)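 Broth microdilution used stock inocula in saline at 0.5 McFarland. A log2 dilution series (0–500 mg/L) was made in double-concentration RPMI-1640 with glutamine and a pH indicator, without bicarbonate. Plates were incubated at 37 °C without agitation: C. albicans and R. bogoriensis 24 h, A. flavus 48 h, F. solani 72 h. Absorbance was read at 530 nm to give the MIC.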

[6] = system: Candida albicans; assay: Antifungal activity against Candida albicans IHEM 374 after 24 hrs by microdilution method; conditions: IHEM 374, 24 h; method in brief: as §1
[7] = system: Aspergillus flavus; assay: Antifungal activity against Aspergillus flavus ATCC 44310 after 48 to 72 hrs by microdilution method; method in brief: as §1
[8] = system: Fusarium solani; assay: Antifungal activity against Fusarium solani CBS 230.34 after 48 to 72 hrs by microdilution method; method in brief: as §1

Structure (SMILES): Clc1ccc(CNCCCCOc2cccc3ncccc23)cc1
- inhibition zone (IZ) [1]: 0 mm
- diameter of the inhibition zone (DIZ) [2]: 0 mm
- diameter of the inhibition zone (DIZ) [3]: 0 mm
- diameter of the inhibition zone (DIZ) [4]: 0 mm

Structure (SMILES): CCN(CC)CCC(C)COc1cccc2cccnc12 (centres undefined)
- inhibition zone (IZ) [1]: 0 mm
- diameter of the inhibition zone (DIZ) [2]: 0 mm
- diameter of the inhibition zone (DIZ) [3]: 0 mm
- diameter of the inhibition zone (DIZ) [4]: 0 mm

Structure (SMILES): CCN(CC)CCCCOc1c(I)cc(Cl)c2cccnc12
- inhibition zone (IZ) [1]: 14 mm
- diameter of the inhibition zone (DIZ) [2]: 7 mm
- diameter of the inhibition zone (DIZ) [3]: 0 mm
- diameter of the inhibition zone (DIZ) [4]: 0 mm

Structure (SMILES): CCN(CC)CCCCOc1cccc2cccnc12
- inhibition zone (IZ) [1]: 0 mm
- diameter of the inhibition zone (DIZ) [2]: 0 mm
- diameter of the inhibition zone (DIZ) [3]: 0 mm
- diameter of the inhibition zone (DIZ) [4]: 0 mm

Structure (SMILES): CCN(CC)CCC(C)COc1c(Br)cc(Br)c2cccnc12 (centres undefined)
- MIC [5]: 0.5 µg/mL (≈ 1.13 µM)
- inhibition zone (IZ) [1]: 28 mm
- diameter of the inhibition zone (DIZ) [2]: 7 mm
- diameter of the inhibition zone (DIZ) [3]: 0 mm
- diameter of the inhibition zone (DIZ) [4]: 20 mm
- MIC [6]: 0.25 µg/mL (≈ 0.563 µM)
- MIC [7]: 2 µg/mL (≈ 4.5 µM)

Structure (SMILES): CCN(CC)CCC(C)COc1c(I)cc(I)c2cccnc12 (centres undefined)
- MIC [5]: 0.5 µg/mL (≈ 0.929 µM)
- inhibition zone (IZ) [1]: 26 mm
- diameter of the inhibition zone (DIZ) [2]: 7 mm
- diameter of the inhibition zone (DIZ) [3]: 0 mm
- diameter of the inhibition zone (DIZ) [4]: 12 mm
- MIC [6]: 0.5 µg/mL (≈ 0.929 µM)
- MIC [7]: 4 µg/mL (≈ 7.43 µM)

Structure (SMILES): CCN(CC)CCC(C)COc1c(Cl)cc(Cl)c2cccnc12 (centres undefined)
- MIC [5]: 0.25 µg/mL (≈ 0.704 µM)
- inhibition zone (IZ) [1]: 32 mm
- diameter of the inhibition zone (DIZ) [2]: 12 mm
- diameter of the inhibition zone (DIZ) [3]: 0 mm
- diameter of the inhibition zone (DIZ) [4]: 10 mm
- MIC [6]: 0.5 µg/mL (≈ 1.41 µM)
- MIC [7]: 0.5 µg/mL (≈ 1.41 µM)

Structure (SMILES): CCN(CC)CCCCOc1cccc2ncccc12
- inhibition zone (IZ) [1]: 0 mm
- diameter of the inhibition zone (DIZ) [2]: 0 mm
- diameter of the inhibition zone (DIZ) [3]: 0 mm
- diameter of the inhibition zone (DIZ) [4]: 0 mm

Structure (SMILES): CC(CCNCc1ccc(Cl)cc1)COc1cccc2ncccc12 (centres undefined)
- inhibition zone (IZ) [1]: 7 mm
- diameter of the inhibition zone (DIZ) [2]: 0 mm
- diameter of the inhibition zone (DIZ) [3]: 0 mm
- diameter of the inhibition zone (DIZ) [4]: 0 mm

Structure (SMILES): CCN(CC)CCCCOc1ccc2ncccc2c1
- inhibition zone (IZ) [1]: 0 mm
- diameter of the inhibition zone (DIZ) [2]: 0 mm
- diameter of the inhibition zone (DIZ) [3]: 0 mm
- diameter of the inhibition zone (DIZ) [4]: 0 mm

Structure (SMILES): CCN(CC)CCC(C)COc1c(I)cc(Cl)c2cccnc12 (centres undefined)
- MIC [5]: 0.25 µg/mL (≈ 0.56 µM)
- inhibition zone (IZ) [1]: 30 mm
- diameter of the inhibition zone (DIZ) [2]: 10 mm
- diameter of the inhibition zone (DIZ) [3]: 0 mm
- diameter of the inhibition zone (DIZ) [4]: 7 mm
- MIC [6]: 4 µg/mL (≈ 8.95 µM)
- MIC [7]: 4 µg/mL (≈ 8.95 µM)

Structure (SMILES): CCN(CC)CCC(C)COc1c(Cl)cc(Cl)c2ccc(C)nc12 (centres undefined)
- MIC [5]: 0.12 µg/mL (≈ 0.325 µM)
- inhibition zone (IZ) [1]: 30 mm
- diameter of the inhibition zone (DIZ) [2]: 10 mm
- diameter of the inhibition zone (DIZ) [3]: 20 mm
- diameter of the inhibition zone (DIZ) [4]: 20 mm
- MIC [6]: 0.25 µg/mL (≈ 0.677 µM)
- MIC [7]: 0.5 µg/mL (≈ 1.35 µM)
- MIC [8]: 0.5 µg/mL (≈ 1.35 µM)

Structure (SMILES): Clc1ccc(CNCCCCOc2ccc(Cl)c3cccnc23)cc1
- inhibition zone (IZ) [1]: 30 mm
- diameter of the inhibition zone (DIZ) [2]: 0 mm
- diameter of the inhibition zone (DIZ) [3]: 0 mm
- diameter of the inhibition zone (DIZ) [4]: 8 mm

Structure (SMILES): CC(CCNCc1ccc(Cl)cc1)COc1c(I)cc(I)c2cccnc12 (centres undefined)
- inhibition zone (IZ) [1]: 10 mm
- diameter of the inhibition zone (DIZ) [2]: 0 mm
- diameter of the inhibition zone (DIZ) [3]: 0 mm
- diameter of the inhibition zone (DIZ) [4]: 7 mm

Structure (SMILES): CCN(CC)CCCCOc1ccc(Cl)c2cccnc12
- inhibition zone (IZ) [1]: 0 mm
- diameter of the inhibition zone (DIZ) [2]: 0 mm
- diameter of the inhibition zone (DIZ) [3]: 0 mm
- diameter of the inhibition zone (DIZ) [4]: 12 mm

Structure (SMILES): CC(CCNCc1ccc(Cl)cc1)COc1cccc2cccnc12 (centres undefined)
- inhibition zone (IZ) [1]: 15 mm
- diameter of the inhibition zone (DIZ) [2]: 0 mm
- diameter of the inhibition zone (DIZ) [3]: 0 mm
- diameter of the inhibition zone (DIZ) [4]: 0 mm

Structure (SMILES): Clc1ccc(CNCCCCOc2ccc3ncccc3c2)cc1
- inhibition zone (IZ) [1]: 0 mm
- diameter of the inhibition zone (DIZ) [2]: 0 mm
- diameter of the inhibition zone (DIZ) [3]: 0 mm
- diameter of the inhibition zone (DIZ) [4]: 0 mm
